The assay has as its target yeast Hsp90 M705V. As to the kind of experiment: ITC of TPR-domain proteins with yeast Hsp90 M705V. Type of assay: binding. The conditions noted are these: 300 μM CHIP injected into 30 μM yeast Hsp90 M705V, 30 °C, pH 8.0. An outline of the steps: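 ITC: mouse CHIP or yeast Tah1 (His tags cleaved) at 300 µM was titrated as 9–11 injections of 27 µl into 30 µM yeast Hsp90 M705V. Runs were at 30 °C for CHIP and 4 °C for Tah1, in 20 mM Tris/HCl pH 8.0, 1 mM EDTA, 5 mM NaCl. Data were corrected for separately measured heat of dilution and fitted by nonlinear least squares for stoichiometry, binding constant and enthalpy.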

B1: CHIP: mouse C-terminal of Hsp70-interacting protein, TPR-domain co-chaperone involved in ubiquitylation of chaperone-bound client proteins (protein)
chain: MKGKEEKEGGARLGTGGGGSPDKSPSAQELKEQGNRLFVGRKYPEAAACYGRAITRNPLVAVYYTNRALCYLKMQQPEQALADCRRALELDGQSVKAHFFLGQCQLEMESYDEAIANLQRAYSLAKEQRLNFGDDIPSALRIAKKKRWNSIEERRIHQESELHSYLTRLIAAERERELEECQRNHEGHEDDGHIRAQQACIEAKHDKYMADMDELFSQVDEKRKKRDIPDYLCGKISFELMREPCITPSGITYDRKDIEEHLQRVGHFDPVTRSPLTQEQLIPNLAMKEVIDAFISENGWVEDY
modifications: left off: His-PreScission tag, end not stated, cleaved
As a reminder, the Kd is the concentration at which binding is half-saturated. For B1, the Kd came out at 6.7 ± 0.62 µM.
